Experimental data from different studies.
Protocols differ between the studies behind these lines.
Target: Vascular endothelial growth factor receptor 2 (KDR, Homo sapiens, UniProt P35968)

test	setting	quantity	value	SMILES
cell-free assay	0.5 µM	remaining signal	99.2%	C[S+]([O-])c1ccc(-c2nc(-c3ccncc3)c(-c3ccc(F)cc3)[nH]2)cc1 (stereo not drawn)
enzyme activity, inhibitor, FRET	10 µM	inhibition	56%	CN(C)C1CCN(CC#Cc2nn(C3CCCC3)c3nc(NCc4ccccc4)ncc23)C1 (stereo not drawn)
enzyme activity, inhibitor	10 µM	remaining activity	46.1%	COc1ccc(NC(=O)c2c(Nc3ccccc3)sc(C(=O)NN=Cc3ccc(OC)c(O)c3)c2NC(C)=O)cc1
cell-free assay, competition with immobilised ligand	0.1 µM	remaining binding	85%	Cn1nc(C(=O)NCc2ccc(C(=O)O)cc2)cc1-c1ccc2[nH]ccc2c1
cell-free assay	0.5 µM	remaining signal	85.9%	Oc1cccc(-c2nc(N3CCOCC3)c3oc4ncccc4c3n2)c1
cell-free assay, competition with immobilised ligand	1 µM	remaining binding	100%	COc1ccc2cc(OCC3(C(=O)O)CN(C(=O)c4ccc(F)cc4)C3)ccc2c1
enzyme activity, inhibitor	1 µM	activity vs control	0%	Cc1ccc(C(=O)NCc2ccsc2)cc1C#Cc1cn(C(C)C)c2ncnc(N)c12
enzyme activity, inhibitor	1 µM	remaining activity	9%	Cc1[nH]c(/C=C2\C(=O)Nc3ccc(F)cc32)c(C)c1C(=O)N[C@H]1CCN(C(=O)N(C)C)C1
cell-free assay, competition with immobilised ligand	1 µM	remaining binding	92%	CCS(=O)(=O)c1cc2cc(C[C@@](O)(CC(C)(C)c3ccc(F)cc3C(N)=O)C(F)(F)F)[nH]c2cn1
enzyme activity, inhibitor	10 µM	inhibition	4.8%	CNc1cccc2cc(C(=O)Nc3ccc(C(=O)O)cc3)c(=O)[nH]c12
cell-free assay, competition with immobilised ligand	1 µM	remaining binding	81%	CCC(=N\O)/C(C)=C/c1ccc(F)cc1
enzyme activity, inhibitor	0.1 µM	inhibition	22%	COc1cc2nccc(Oc3ccc(NC(=O)c4c5n(n(-c6ccc(F)cc6)c4=O)CCCC5)cc3)c2cc1OC
enzyme activity, inhibitor	100 µM	remaining activity	60.6%	COc1ccc(NC(=O)c2c(Nc3ccccc3)sc(C(=O)NN=Cc3ccc(Cl)cc3)c2NC(C)=O)cc1
cell-free assay, competition with immobilised ligand	1 µM	remaining binding	74%	CN(C)c1ncnc(-c2ccc3nc(Nc4cc(CN5CCN(C(=O)CC(F)(F)F)CC5)ccn4)[nH]c3c2)c1Cl
enzyme activity, inhibitor	1 µM	activity vs control	25%	CC(C)c1ccc(NC(=O)c2cccs2)c(-c2nc3ccccc3[nH]c2=O)c1
enzyme activity, inhibitor	10 µM	inhibition	10%	O=C(CSc1nc2nccnc2c(=O)n1CCc1ccccc1)Nc1nccs1
enzyme activity, inhibitor	10 nM	remaining activity	98%	COc1ccc(NC(=O)c2c(Nc3ccccc3)sc(C#N)c2NC(=O)CNc2ccc(Cl)cc2)cc1
cell-free assay	20 µM	remaining signal	0%	Nc1ncnc2occ(-c3ccc(NC(=O)Nc4cc(C(F)(F)F)ccc4F)cc3)c12
cell-free assay, competition with immobilised ligand	1 µM	remaining binding	80%	CC(=O)N1CCC(c2ccc(C(=O)NC3=NCCN3)cc2C(F)(F)F)CC1
enzyme activity, inhibitor	10 µM	remaining activity	88.2%	Cc1sc(C(=O)NC2COC2)cc1-n1cc(NC(=O)Nc2c(F)cccc2Cl)cn1
enzyme activity, inhibitor	10 µM	remaining activity	71.8%	COc1ccc(NC(=O)c2c(Nc3ccccc3)sc(C#N)c2NC(=O)CNc2ccc([N+](=O)[O-])cc2)cc1
cell-free assay	0.5 µM	remaining signal	98.1%	O=C1Cc2c([nH]c3ccc(Br)cc23)-c2ccccc2N1
cell-free assay, competition with immobilised ligand	1 µM	remaining binding	100%	FC(F)(F)c1ccc2c(c1)nc(-c1cccnc1)n2C1CC1
cell-free assay	0.5 µM	remaining signal	106%	COc1cc2c(N3CCN(C(=O)Nc4ccc(OC(C)C)cc4)CC3)ncnc2cc1OCCCN1CCCCC1
enzyme activity, inhibitor	1 µM	remaining activity	51.3%	COc1ccc(NC(=O)c2c(Nc3ccccc3)sc(C#N)c2NC(=O)CNc2ccc(Br)cc2)cc1
cell-free assay	0.5 µM	remaining signal	86.1%	O=C1Nc2ccc(Cl)cc2C1=Cc1cc(Cl)c(O)c(Cl)c1
enzyme activity, inhibitor	10 µM	activity vs control	11%	c1nc2c(Nc3ccc4c(c3)OCCO4)nc(Nc3ccc4c(c3)OCCO4)nc2[nH]1
enzyme activity, inhibitor	1 µM	remaining activity	82.1%	COc1ccc(NC(=O)c2c(Nc3ccccc3)sc(C(=O)NN=Cc3cc(OC)c(OC)c(OC)c3)c2NC(C)=O)cc1
cell-free assay, competition with immobilised ligand	1 µM	remaining binding	88%	C[C@H](c1cccc(C#N)c1)n1cc(Cl)cc(C(N)=O)c1=N
enzyme activity, inhibitor	1 µM	inhibition	14%	COc1cc2ncnc(Nc3ccc(Oc4ccccc4)cc3C)c2cc1OC
